Measured values from ChEMBL document CHEMBL2380284, “X-ray crystal structures of the Escherichia coli RNA polymerase in complex with benzoxazinorifamycins” (J Med Chem, 2013).

What was measured:
[1] = Inhibition of wild type Escherichia coli RNA polymerase after 10 mins by rolling circle transcription assay in presence of DNA nanocircle template NC45
Outline: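 Wild-type core enzyme (10 nM final), Ni-NTA purified, with compound at 1.56-100 or 3.12-200 nM, held 10 min at 37 °C in Tris-HCl pH 8.0 buffer with KCl, MgCl2, Triton X-100, DTT and RNase inhibitor. Transcription on 80 nM NC45 circle was started with NTPs (500 µM each). Each compound run in duplicate; IC50 by nonlinear four-parameter logistic regression.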

[2] = molecular target: DNA-directed RNA polymerase subunit beta (Escherichia coli O127:H6 (strain E2348/69 / EPEC), UniProt B7UPE2, H526Y); assay: Inhibition of rifamycin-resistant Escherichia coli RNA polymerase H526Y mutant after 10 mins by rolling circle transcription assay in presence of DNA nanocircle template NC45
[3] = Inhibition of wild type Mycobacterium tuberculosis RNA polymerase after 10 mins by rolling circle transcription assay in presence of DNA nanocircle template NC45
[4] = molecular target: DNA-directed RNA polymerase subunit beta (Escherichia coli O127:H6 (strain E2348/69 / EPEC), UniProt B7UPE2, D516V); assay: Inhibition of rifamycin-resistant Escherichia coli RNA polymerase D516V mutant after 10 mins by rolling circle transcription assay in presence of DNA nanocircle template NC45
DNA-directed RNA polymerase subunit beta (Escherichia coli O127:H6 (strain E2348/69 / EPEC), UniProt B7UPE2, D516V), sequence (B7UPE2 whole entry D516V): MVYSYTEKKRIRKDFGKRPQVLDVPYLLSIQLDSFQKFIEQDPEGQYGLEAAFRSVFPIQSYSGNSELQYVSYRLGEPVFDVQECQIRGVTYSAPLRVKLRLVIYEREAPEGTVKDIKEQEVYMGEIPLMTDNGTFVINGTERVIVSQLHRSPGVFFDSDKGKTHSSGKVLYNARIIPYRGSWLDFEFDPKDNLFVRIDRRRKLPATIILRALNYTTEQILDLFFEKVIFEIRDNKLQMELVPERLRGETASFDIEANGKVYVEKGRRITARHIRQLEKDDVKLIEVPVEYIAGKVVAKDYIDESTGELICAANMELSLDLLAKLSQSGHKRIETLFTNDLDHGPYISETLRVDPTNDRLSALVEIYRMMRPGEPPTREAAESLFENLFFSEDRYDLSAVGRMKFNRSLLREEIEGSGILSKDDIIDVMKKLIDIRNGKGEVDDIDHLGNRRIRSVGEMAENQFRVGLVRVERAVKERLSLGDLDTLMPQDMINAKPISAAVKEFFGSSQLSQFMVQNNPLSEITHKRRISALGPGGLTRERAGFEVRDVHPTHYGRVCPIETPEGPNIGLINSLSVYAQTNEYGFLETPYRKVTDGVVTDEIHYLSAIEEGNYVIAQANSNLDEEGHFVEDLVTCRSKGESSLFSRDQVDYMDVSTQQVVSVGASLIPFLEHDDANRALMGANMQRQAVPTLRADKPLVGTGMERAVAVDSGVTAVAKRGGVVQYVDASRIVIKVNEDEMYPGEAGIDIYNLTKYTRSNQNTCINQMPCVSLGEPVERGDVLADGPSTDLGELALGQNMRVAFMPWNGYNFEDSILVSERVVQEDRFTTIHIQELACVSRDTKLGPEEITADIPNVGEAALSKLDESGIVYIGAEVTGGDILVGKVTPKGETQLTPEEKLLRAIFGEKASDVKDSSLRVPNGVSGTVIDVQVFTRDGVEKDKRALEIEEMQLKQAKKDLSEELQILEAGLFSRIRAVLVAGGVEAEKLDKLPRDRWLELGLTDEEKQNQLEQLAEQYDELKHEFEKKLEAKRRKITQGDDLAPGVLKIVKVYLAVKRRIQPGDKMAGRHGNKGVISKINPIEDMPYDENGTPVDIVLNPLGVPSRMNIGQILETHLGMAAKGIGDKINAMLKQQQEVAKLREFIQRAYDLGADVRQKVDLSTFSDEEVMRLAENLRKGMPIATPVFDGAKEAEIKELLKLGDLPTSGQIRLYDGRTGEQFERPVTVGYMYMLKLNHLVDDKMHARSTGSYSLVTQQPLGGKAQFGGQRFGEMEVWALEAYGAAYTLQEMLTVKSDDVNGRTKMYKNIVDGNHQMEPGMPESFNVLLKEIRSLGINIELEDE

DNA-directed RNA polymerase subunit beta (Escherichia coli O127:H6 (strain E2348/69 / EPEC), UniProt B7UPE2, H526Y), sequence (B7UPE2 whole entry H526Y): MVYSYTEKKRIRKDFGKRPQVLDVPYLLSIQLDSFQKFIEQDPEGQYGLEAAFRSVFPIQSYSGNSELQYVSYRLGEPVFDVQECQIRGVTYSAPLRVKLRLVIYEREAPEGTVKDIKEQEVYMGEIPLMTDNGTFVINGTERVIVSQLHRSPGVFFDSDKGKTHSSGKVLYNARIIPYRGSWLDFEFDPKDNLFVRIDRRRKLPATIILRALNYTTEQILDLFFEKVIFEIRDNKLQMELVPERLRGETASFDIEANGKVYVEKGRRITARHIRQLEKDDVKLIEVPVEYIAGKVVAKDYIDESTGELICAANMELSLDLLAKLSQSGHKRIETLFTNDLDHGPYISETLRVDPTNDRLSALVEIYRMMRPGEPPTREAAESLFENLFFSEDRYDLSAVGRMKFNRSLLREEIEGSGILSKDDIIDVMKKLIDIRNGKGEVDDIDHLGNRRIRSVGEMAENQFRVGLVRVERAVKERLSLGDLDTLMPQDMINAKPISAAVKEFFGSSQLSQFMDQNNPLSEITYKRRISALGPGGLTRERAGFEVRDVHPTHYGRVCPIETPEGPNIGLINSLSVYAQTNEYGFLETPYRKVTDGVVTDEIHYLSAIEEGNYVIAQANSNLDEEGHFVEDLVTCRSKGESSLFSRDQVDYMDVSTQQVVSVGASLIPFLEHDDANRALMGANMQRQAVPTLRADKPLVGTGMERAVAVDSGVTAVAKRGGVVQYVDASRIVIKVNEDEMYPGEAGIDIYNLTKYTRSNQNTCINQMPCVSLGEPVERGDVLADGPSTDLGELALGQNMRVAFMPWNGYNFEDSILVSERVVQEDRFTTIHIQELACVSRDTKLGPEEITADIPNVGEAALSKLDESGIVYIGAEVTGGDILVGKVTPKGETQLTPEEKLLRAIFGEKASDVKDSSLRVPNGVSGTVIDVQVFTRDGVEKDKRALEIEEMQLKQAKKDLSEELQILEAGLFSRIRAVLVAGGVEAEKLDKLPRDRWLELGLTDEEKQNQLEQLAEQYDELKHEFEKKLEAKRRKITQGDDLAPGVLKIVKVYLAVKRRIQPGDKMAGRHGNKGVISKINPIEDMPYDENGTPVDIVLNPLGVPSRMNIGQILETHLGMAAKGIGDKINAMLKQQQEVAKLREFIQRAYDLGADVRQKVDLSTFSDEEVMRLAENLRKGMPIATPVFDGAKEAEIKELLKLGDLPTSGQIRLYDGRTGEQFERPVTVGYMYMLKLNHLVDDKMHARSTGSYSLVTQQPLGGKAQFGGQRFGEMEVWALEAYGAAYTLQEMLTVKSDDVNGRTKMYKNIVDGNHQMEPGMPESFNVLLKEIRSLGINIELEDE

With `CO[C@H]1/C=C/O[C@@]2(C)Oc3c(C)c(O)c4c(O)c(c(/C=N/N5CCN(C)CC5)c(O)c4c3C2=O)NC(=O)/C(C)=C\C=C\[C@H](C)[C@H](O)[C@@H](C)[C@@H](O)[C@@H](C)[C@H](OC(C)=O)[C@@H]1C` [RIFAMPIN] the IC50 [1] was 12 nM, the IC50 [2] was 1.13 mM and the IC50 [3] was 17 nM. For the same molecule, the IC50 [4] was 233 µM.
`CCN(CC)CCOc1cccc2oc3c4c(=O)c5c(O)c(C)c6c(c5c-3nc12)C(=O)[C@@](C)(O/C=C/[C@H](OC)[C@@H](C)[C@@H](OC(C)=O)[C@H](C)[C@H](O)[C@H](C)[C@@H](O)[C@@H](C)/C=C/C=C(/C)C(=O)N4)O6` showed an IC50 [1] of 57 nM, an IC50 [2] of 1.15 mM and an IC50 [4] of 35 µM.
In the case of `CO[C@H]1/C=C/O[C@@]2(C)Oc3c(C)c(O)c4c(=O)c(c5oc6cccc(OCCCCN7CCN(C(=O)Cn8ccnc8)CC7)c6nc-5c4c3C2=O)NC(=O)/C(C)=C\C=C\[C@H](C)[C@H](O)[C@@H](C)[C@@H](O)[C@@H](C)[C@H](OC(C)=O)[C@@H]1C`, the IC50 [1] is reported as 21 nM, the IC50 [2] is reported as 1.58 mM and the IC50 [4] is reported as 41 µM.
`CO[C@H]1/C=C/O[C@@]2(C)Oc3c(C)c(O)c4c(=O)c(c5oc6cc(N7CCN(CC(C)C)CC7)cc(O)c6nc-5c4c3C2=O)NC(=O)/C(C)=C\C=C\[C@H](C)[C@H](O)[C@@H](C)[C@@H](O)[C@@H](C)[C@H](OC(C)=O)[C@@H]1C` [RIFALAZIL] showed an IC50 [1] of under 10 nM, an IC50 [2] of 0.299 mM and an IC50 [4] of 204 µM.
Molecule `CO[C@H]1/C=C/O[C@@]2(C)Oc3c(C)c(O)c4c(=O)c(c5oc6cccc(OCCCCN7CCN(CCn8ccnc8)CC7)c6nc-5c4c3C2=O)NC(=O)/C(C)=C\C=C\[C@H](C)[C@H](O)[C@@H](C)[C@@H](O)[C@@H](C)[C@H](OC(C)=O)[C@@H]1C` has an IC50 [1] of 24 nM, an IC50 [2] of at least 2 mM and an IC50 [4] of 2 µM.
